The term AC50 denotes the midpoint of the concentration-response curve, whichever way the signal moves.

SMILES strings stand for the structures. Inconclusive results are not listed. Activity calls are given as the source filed them.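 Rule for the calls: active = fitted half-maximal caspase rise reached at or below ten times the top valid dose; inconclusive = flat fit between 30 and 70 percent, or poor fit; inactive = the rest.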

Assay [1] is described as follows: caspase activation in Bax/Bak null MEFs, dose response, counter-screen for Bcl2-A1 inhibitor project, cell-based, mouse embryonic fibroblasts, dry powder (AID 488898). The settings on record: Bax/Bak-/- MEF caspase activation, CaspaseGlo luminescence, 3 h. In a few lines: (§1)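 Material – Bax/Bak-null mouse embryonic fibroblasts · Input – 2500 cells/well · Doses – compound added to cells by pin transfer · Times – 3 h compound exposure (37 °C), then 1 h RT detection · Technique – Caspase-Glo luminescence for caspase activity · Read-out basis – caspase activation, flagging off-target or general toxicity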
On the technique in general: A counterscreen serves to expose hits that act by an unwanted route or on another target.

Assay [2] relates to Bax/Bak-/- MEF caspase activation, CaspaseGlo luminescence, 3 h. The description is as above. In outline: as §1

As for `C/C1=C/C(=O)O[C@@H]2C[C@@H](CC[C@H](C)/C=C\CC1)O[C@@](O)(C1CSC(=O)N1)C2` (some centres undefined), in assay [1] (at 150 µM (top of the series)), the caspase activation was 1.16% (inactive). Take `Cn1c(=NC(=O)CCl)sc2ccccc21`: the caspase activation in assay [1] (at 150 µM (top of the series)) was 0.685% (inactive).

For the compound `CC(=O)OC(C)(C)/C=C/C(=O)[C@](C)(O)C1[C@H](O)C[C@@]2(C)C3CC=C4C(C[C@H](O)C(=O)C4(C)C)[C@]3(C)C(=O)C[C@]12C` (some centres undefined), the caspase activation in assay [1] (at 150 µM (top of the series)) is 0.556% (inactive). Regarding `CC(=O)N[C@H]1[C@H](O[C@H]2CC[C@@]3(C)C(CC[C@]4(C)C3CC=C3[C@@H]5CC(C)(C)CC[C@]5(C(=O)OC5OCC(O)C(O)C5O)C(O)C[C@]34C)C2(C)C)O[C@H](COC2OCC(O)C(OC3OCC(O)C(O)C3O)C2O)[C@@H](O[C@@H]2O[C@@H](C)[C@H](O)[C@@H](O)[C@H]2O[C@@H]2O[C@@H](C)[C@H](O)[C@@H](O)[C@H]2O)[C@@H]1O` (some centres undefined), the caspase activation in assay [1] (at 135 µM (top of the series)) is -0.158% (inactive). On to `Cc1c(CCOC(=O)c2ccc(N3CCOCC3)c([N+](=O)[O-])c2)sc[n+]1CC#N`, for which, in assay [1] (at 150 µM (top of the series)), the caspase activation is 0.688% (inactive).

As for `CCSc1nnc(NC(=O)c2nc(S(=O)(=O)Cc3ccc(F)cc3)ncc2Cl)s1`, the caspase activation in assay [1] (at 150 µM (top of the series)) is -0.717% (inactive).

`Cc1ccc(CS(=O)(=O)c2ncc(Cl)c(C(=O)Nc3nnc(C(C)C)s3)n2)cc1`: the caspase activation in assay [1] (at 150 µM (top of the series)) is -0.479% (inactive). Same read-out and setting: then `Cc1c(C=O)c(C=O)c(C)n1Cc1ccccc1`, with 1.17% (inactive); and `O=C(Oc1cccc(/C=N/Nc2nc(Nc3ccccc3)nc(N3CCOCC3)n2)c1)c1ccco1`, with 0.146% (inactive); and `Nc1nc(F)nc2c1ncn2[C@@H]1O[C@H](CO)[C@@H](O)[C@H]1O`, with -0.0553% (inactive). For the compound `O=C(CCl)N=c1sccn1Cc1ccccc1Cl`, the caspase activation in assay [1] (at 150 µM (top of the series)) was 0.854% (inactive). On the same count and under the same terms, then `CCc1nnc(NC(=O)c2nc(S(=O)(=O)Cc3ccccc3)ncc2Cl)s1`, with -0.106% (inactive). On the same count and under the same terms, then `Cc1ccc(Sc2c([N+](=O)[O-])c(=O)n(C)c3ccccc23)cc1`, with 1% (inactive); and `COc1cc(/C=C(/C#N)c2nc3ccccc3[nH]2)ccc1OCC(=O)Nc1ccccc1C(C)C`, with 1.27% (inactive); and `COc1cccc(C(=O)C(C#N)=C(SC)SC)c1`, with 0.208% (inactive). On the same count and under the same terms, then `C=C1[C@@H](C)[C@H]2[C@H](Cc3ccccc3)NC(=O)[C@]23OC(=O)/C=C\[C@H](O)CCC[C@@H](C)C/C=C/[C@H]3[C@@H]1O`, with 0.116% (inactive). For `COc1ccc(N(C(=O)CCl)C(C(=O)NCCc2ccccc2)c2cccs2)cc1Cl` (centres undefined), the AC50 in assay [2] was 24.9 µM.

In the case of `Cc1cc(C(=O)CCl)c(C)n1CCc1ccc(Cl)cc1`, the concentration at half-maximal activity (AC50) in assay [2] was 13.3 µM. Regarding `CC(C)(C)n1nc(-c2ccc(Cl)cc2)c2c(N)ncnc21`, in assay [1] (at 150 µM (top of the series)), the caspase activation was 2.79% (inactive). For `CCOC(=O)CSC1=N/C(=C/c2ccc(-n3cncn3)cc2)C(=O)N1C(C)=O`, the caspase activation in assay [1] (at 150 µM (top of the series)) is -0.0192% (inactive). On the same count and under the same terms, then `Cc1cccc(CS(=O)(=O)c2ncc(Cl)c(C(=O)Nc3nnc(C(C)C)s3)n2)c1`, with -0.163% (inactive). In the case of `C=C1[C@@H](C)[C@H]2[C@H](Cc3ccccc3)NC(=O)[C@]23[C@H](OC(C)=O)/C=C/[C@](C)(O)C(=O)[C@@H](C)C/C=C/[C@H]3[C@@H]1O`, in assay [1] (at 150 µM (top of the series)), the caspase activation was 0.127% (inactive).

Consider `Cc1cccc(NC(=O)/C(C#N)=C/c2cn(CC(=O)NCc3ccco3)c3ccccc23)c1`, for which the half-maximal activity concentration (AC50) in assay [2] is 4.78 µM.

With `CCc1cc2c(=O)c(-c3cnn(-c4ccccc4)c3)c(C)oc2cc1OCC(=O)Nc1cccc(C)c1`, the caspase activation in assay [1] (at 150 µM (top of the series)) was 0.45% (inactive).

The record behind these values is PubChem BioAssay AID488898 (Broad Institute, 2010).
